Measured values as given in ChEMBL document CHEMBL1141264, “Cucurbitane-type triterpenoids from the fruits of Momordica charantia and their cancer chemopreventive effects” (J Nat Prod, 2007).

Tests used:
[1] = Cytotoxicity against human Raji cells assessed as cell viability at 1000 mol ratio/TPA relative to control; assay type: cell-based; conditions: read-out: Activity
Procedure, shortened: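 Raji cells stimulated with TPA at 32 pmol (20 ng), taken as 100% positive control. Test compound added at mol ratio to TPA of 1000, 500, 100 or 10 (1000:1 = 32 nmol). EBV-EA induction expressed as % of positive control; Raji cell viability recorded as % at the 1000 ratio. IC50 as mol ratio to TPA inhibiting 50% of control.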

[2] = system: Raji; assay: Inhibition of TPA-induced Epstein-Barr virus early antigen in Raji cells at 10 mol ratio/TPA relative to control; values are per cent of control; conditions: human gammaherpesvirus 4
[3] = system: Raji; assay: Inhibition of TPA-induced Epstein-Barr virus early antigen in Raji cells at 500 mol ratio/TPA relative to control; values are per cent of control; conditions: human gammaherpesvirus 4
[4] = system: Raji; assay: Inhibition of TPA-induced Epstein-Barr virus early antigen in Raji cells at 100 mol ratio/TPA relative to control; values are per cent of control; conditions: human gammaherpesvirus 4
[5] = system: Raji; assay: Inhibition of TPA-induced Epstein-Barr virus early antigen in Raji cells at 1000 mol ratio/TPA relative to control; values are per cent of control; conditions: human gammaherpesvirus 4
[6] = Scavenging activity against NO generation in NOR1-induced cell culture; assay type: functional
Procedure, shortened: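 Cultured-cell screen for scavenging of NO released by the NO donor NOR 1. Activity expressed as inhibitory ratio (IR) against NOR 1 action, with glycyrrhizin and carboxy-PTIO as reference compounds.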

[7] = species on record: Mus musculus; assay: Inhibition of DMBA-induced carcinogenesis in mouse assessed as reduction in papilloma bearing mouse after 10 weeks; assay type: functional; set-up: scale not given: the % may be the effect or the level left
Procedure, shortened: (§1)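 Mouse skin two-stage model, DMBA initiation and TPA promotion. Promotion with TPA 1.7 nmol; treated groups received 85 nmol test compound with each TPA application. Read-outs were % of mice bearing papillomas and mean papillomas per mouse, scored at 10 and 20 weeks. Papilloma numbers compared by Student's t-test.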

[8] = species on record: Mus musculus; assay: Inhibition of DMBA-induced carcinogenesis in mouse assessed as reduction in papilloma bearing mouse after 20 weeks; assay type: functional; set-up: scale not given: the % may be the effect or the level left; procedure, shortened: as §1
[9] = species on record: Mus musculus; assay: Inhibition of DMBA-induced carcinogenesis in mouse assessed as number of papillomas per mouse after 10 weeks; assay type: functional; procedure, shortened: as §1
[10] = species on record: Mus musculus; assay: Inhibition of DMBA-induced carcinogenesis in mouse assessed as number of papillomas per mouse after 20 weeks; assay type: functional; procedure, shortened: as §1

SMILES	viability at 1000 mol ratio/TPA [1] [%]	level, % of control [2] [%]	level, % of control [3] [%]	level, % of control [4] [%]	level, % of control [5] [%]	inhibitory ratio (IR) against NOR 1 action [6]	Activity [7] [%]	Activity [8] [%]	Activity [9]	Activity [10]
COC(C)(C)/C=C/C[C@@H](C)[C@H]1CC[C@@]2(C)[C@@H]3C=C[C@@]45OC[C@]3(CC[C@]12C)[C@@H]4CC[C@H](O[C@@H]1O[C@H](CO)[C@@H](O)[C@H](O)[C@H]1O)C5(C)C [MOMORDICOSIDE F1]	70	100	31.5	78.1	11.3					
CO[C@@H]1O[C@]23C=C[C@@H]4[C@@]1(CC[C@]1(C)[C@@H]([C@H](C)C[C@H](C=C(C)C)OC)CC[C@@]41C)[C@@H]2CC[C@H](O[C@@H]1O[C@H](CO)[C@@H](O)[C@@H](O)[C@H]1O)C3(C)C [CHARANTOSIDE II]	70	100	35	82.1	12.3					
COC1O[C@]23C=C[C@@H]4[C@@]1(CC[C@]1(C)[C@@H]([C@H](C)C/C=C/C(C)(C)OC)CC[C@@]41C)[C@@H]2CC[C@H](O[C@@H]1O[C@H](CO)[C@@H](O)[C@@H](O)[C@H]1O)C3(C)C (some centres undefined) [GOYAGLYCOSIDE D]	70	100	34.2	80.3	11.2					
CC1(C)[C@@H](O[C@H]2O[C@H](C(=O)O)[C@@H](O)[C@H](O)[C@H]2O[C@@H]2O[C@H](C(=O)O)[C@@H](O)[C@H](O)[C@H]2O)CC[C@]2(C)[C@H]3C(=O)C=C4[C@@H]5C[C@@](C)(C(=O)O)CC[C@]5(C)CC[C@@]4(C)[C@]3(C)CC[C@@H]12 [GLYCYRRHIZIN]	> 80	100	63.3	83.3	27.4	2.2				
C=C(C)/C=C/C[C@@H](C)[C@H]1CC[C@@]2(C)[C@@H]3[C@@H](OC)C=C4[C@@H](CC[C@H](O)C4(C)C)[C@]3(C=O)CC[C@]12C	70	95.3	22.5	75.4	0	1.6				
CO[C@H]1C=C2[C@@H](CC[C@H](O[C@@H]3O[C@H](CO)[C@@H](O)[C@H](O)[C@H]3O)C2(C)C)[C@]2(C=O)CC[C@]3(C)[C@@H]([C@H](C)C/C=C/C(C)(C)OC)CC[C@@]3(C)[C@H]12 [CHARANTOSIDE VIII]	70	100	38.5	82.5	15.3					
C=C(C)/C=C/C[C@@H](C)[C@H]1CC[C@@]2(C)[C@@H]3C=C[C@@]45OC[C@]3(CC[C@]12C)[C@@H]4CC[C@H](O[C@@H]1O[C@H](CO)[C@@H](O)[C@H](O)[C@H]1O)C5(C)C [CHARANTOSIDE III]	70	100	36	82.1	12.9					
C=C(C)/C=C/C[C@@H](C)[C@H]1CC[C@@]2(C)[C@@H]3C=C[C@@]45OC[C@]3(CC[C@]12C)[C@@H]4CC[C@H](O[C@@H]1O[C@H](CO)[C@@H](O)[C@@H](O)[C@H]1O)C5(C)C [CHARANTOSIDE IV]	70	100	35	81.1	12.1					
CO[C@H](C=C(C)C)C[C@@H](C)[C@H]1CC[C@@]2(C)[C@@H]3C=C[C@@]45OC[C@]3(CC[C@]12C)[C@@H]4CC[C@H](O[C@@H]1O[C@H](CO)[C@@H](O)[C@@H](O)[C@H]1O)C5(C)C [CHARANTOSIDE VI]	70	100	35.9	82	12.7					
COC1O[C@]23C=C[C@@H]4[C@@]1(CC[C@]1(C)[C@@H]([C@H](C)C/C=C/C(C)(C)OC)CC[C@@]41C)[C@@H]2CC[C@H](O[C@@H]1O[C@H](CO)[C@@H](O)[C@H](O)[C@H]1O)C3(C)C (some centres undefined) [GOYAGLYCOSIDE C]	70	100	33.7	80	13.5					
C[C@H](C/C=C/C(C)(C)O)[C@H]1CC[C@@]2(C)[C@@H]3C=C[C@@]45OC[C@]3(CC[C@]12C)[C@@H]4CC[C@H](O[C@@H]1O[C@H](CO)[C@@H](O)[C@@H](O)[C@H]1O)C5(C)C [MOMORDICOSIDE F2]	70	100	29.7	76.9	9.1					
C=C(C)/C=C/C[C@@H](C)[C@H]1CC[C@@]2(C)[C@@H]3C=C[C@@]45O[C@@H](OC)[C@]3(CC[C@]12C)[C@@H]4CC[C@H](O)C5(C)C	70	82.7	18.5	60.2	0	2	33	80	1.7	4
C=C(C)/C=C/C[C@@H](C)[C@H]1CC[C@@]2(C)[C@@H]3C=C[C@@]45OC(=O)[C@]3(CC[C@]12C)[C@@H]4CC[C@H](O[C@@H]1O[C@H](CO)[C@@H](O)[C@H](O)[C@H]1O)C5(C)C [CHARANTOSIDE VII]	70	100	28.1	75.1	9.9					
CC1(C)N([O])C(c2ccc(C(=O)O)cc2)=[N+]([O-])C1(C)C						8				
CO[C@H](C=C(C)C)C[C@@H](C)[C@H]1CC[C@@]2(C)[C@@H]3[C@@H](OC)C=C4[C@@H](CC[C@H](O[C@@H]5O[C@H](CO)[C@@H](O)[C@H](O)[C@H]5O)C4(C)C)[C@]3(C)CC[C@]12C [KARAVILOSIDE I]	70	100	39.2	83.7	16.1					
CO[C@@H](C=C(C)C)C[C@@H](C)[C@H]1CC[C@@]2(C)[C@@H]3C=C[C@@]45OC[C@]3(CC[C@]12C)[C@@H]4CC[C@H](O[C@@H]1O[C@H](CO)[C@@H](O)[C@H](O)[C@H]1O)C5(C)C [CHARANTOSIDE V]	70	100	30.6	77	10.5					
COC1O[C@]23C=C[C@@H]4[C@@]1(CC[C@]1(C)[C@@H]([C@H](C)C/C=C/C(C)(C)O)CC[C@@]41C)[C@@H]2CC[C@H](O)C3(C)C (some centres undefined)	70	94.5	27.6	72.5	0	1.9				
CO[C@H]1C=C2[C@@H](CC[C@H](O)C2(C)C)[C@]2(C=O)CC[C@]3(C)[C@@H]([C@H](C)C/C=C/C(C)(C)OC)CC[C@@]3(C)[C@H]12	70	97.3	33.7	77.5	0	1.5				
CC1=C(/C=C/C(C)=C/C=C/C(C)=C/C=C/C=C(C)/C=C/C=C(C)/C=C/C2=C(C)CCCC2(C)C)C(C)(C)CCC1		100	34.2	82.1	8.6					
C=C(C)/C=C/C[C@@H](C)[C@H]1CC[C@@]2(C)[C@@H]3C=C[C@@]45O[C@@H](OC)[C@]3(CC[C@]12C)[C@@H]4CC[C@H](O[C@@H]1O[C@H](CO)[C@@H](O)[C@H](O)[C@H]1O)C5(C)C [CHARANTOSIDE I]	70	100	35.4	81.1	12.6					
COc1cc(/C=C/C(=O)CC(=O)/C=C/c2ccc(O)c(OC)c2)ccc1O [CURCUMIN]	70	100	22.8	81.8	0					
